# Reference: publication PMC2920599 (Journal of medicinal chemistry, 2010)
# Where a name gives a salt, the structure may show the parent alone. Read-outs that look alike come from different tables or passages of the source.
# Columns and labels:
# [1] = system: Leukemia; assay: NCI 60 cell panel, five-concentration assay, leukemia subpanel; format: cell-based; conditions: total growth inhibition; 48 h exposure
# [2] = system: NSCLC; assay: NCI 60 cell panel, five-concentration assay, NSCLC subpanel; format: cell-based; conditions: total growth inhibition; 48 h exposure
# [3] = system: Colon; assay: NCI 60 cell panel, five-concentration assay, colon subpanel; format: cell-based; conditions: total growth inhibition; 48 h exposure
# [4] = system: CNS; assay: NCI 60 cell panel, five-concentration assay, CNS subpanel; format: cell-based; conditions: total growth inhibition; 48 h exposure
# [5] = system: Melanoma; assay: NCI 60 cell panel, five-concentration assay, melanoma subpanel; format: cell-based; conditions: total growth inhibition; 48 h exposure
# [6] = system: Ovarian; assay: NCI 60 cell panel, five-concentration assay, ovarian subpanel; format: cell-based; conditions: total growth inhibition; 48 h exposure
# [7] = system: Renal; assay: NCI 60 cell panel, five-concentration assay, renal subpanel; format: cell-based; conditions: total growth inhibition; 48 h exposure
# [8] = system: Prostate; assay: NCI 60 cell panel, five-concentration assay, prostate subpanel; format: cell-based; conditions: total growth inhibition; 48 h exposure
# [9] = system: Breast; assay: NCI 60 cell panel, five-concentration assay, breast subpanel; format: cell-based; conditions: total growth inhibition; 48 h exposure
# [10] = system: full NCI 60 cell panel; conditions: for TGI MG-MID (mean TGI) / GI50: calculated panel mean, 48 h exposure; for GI50: read-out: GI50 MG-MID (mean GI50)
# [11] = system: MCF-7 breast cancer cells; assay: Growth and death of MCF-7 cells; format: cell-based, human; conditions: 200 nM, viable cells counted daily
# In short: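 MCF-7 cells grown in RPMI 1640 with 10% FBS and 2 mM L-glutamine at 37°C, 5% CO2. Plated at 2×10^4 cells/cm2; compound added 24 h later from 10 mmol/L DMSO working solutions, with DMSO-only controls. Cells harvested with 0.11% trypsin/0.02% EDTA and counted; viability by trypan blue exclusion. Treated vs control compared by Student t-test, P<0.05.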
# [12] = system: p53; assay: Western blotting of p53 in MCF-7 cells; format: cell-based, human; conditions: 5 μM, 20 h
# [13] = system: ERK1/2; assay: Western blotting of ERK1/2 phosphorylation in MCF-7 cells; format: cell-based, human; conditions: 5 μM, 20 h
# In short: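 MCF-7 cells treated 20 h, then collected in 20 mM HEPES pH 7.5 with 5 mM DTT, 2 mM EDTA, 0.1% CHAPS, 0.1% Triton X-100 and protease inhibitors, and freeze-thawed twice. Extracts run on SDS-PAGE at 80 μg protein/lane and immunoblotted for total and phosphorylated ERK1/2 and Akt, p53, p21 and β-actin. Blots representative of at least three experiments.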
# [14] = system: female athymic nude mouse; conditions: in vivo, ip
# [15] = system: full NCI 60 cell panel; assay: cells; conditions: Homo sapiens, 48 h, read-out: GI50 MG-MID (mean GI50)
SMILES,TGI Leukemia [1] [µM],TGI NSCLC [2] [µM],TGI Colon [3] [µM],TGI CNS [4] [µM],TGI Melanoma [5] [µM],TGI Ovarian [6] [µM],TGI Renal [7] [µM],TGI Prostate [8] [µM],TGI Breast [9] [µM],CC50 [10] [µM],TGI MG-MID (mean TGI) [10] [µM],GI50 [10] [µM],effect on MCF-7 cell growth (total cell number) [11],p53 expression [12],ERK phosphorylation [13],maximum tolerated dose (MTD) [14] [mg/kg],GI50 [15] [µM]
COc1cc2c(/C=C3/C(=O)N(C)c4ccc(O)cc43)c(Cl)n(C)c2cc1C [Compound 14],0.47,6.03,3.55,1.74,7.41,11.75,4.27,3.16,1.70,33.9,3.39,0.1,,,,,
COc1cc2c(cc1C)N(C)C(=O)/C2=C/c1c(Cl)n(C)c2cc(C)c(OC)cc12 [Compound 15],56.23,69.18,83.18,26.92,67.61,60.26,41.69,67.61,36.31,87.1,52.48,14.1,,,,,
COc1cc2c(cc1C)N(C)C(=O)/C2=C/c1c(Cl)[nH]c2ccccc12 [Compound 16],7.41,12.30,9.33,7.59,18.20,11.75,12.88,21.38,8.32,,10.96,0.45,"initially decreased cell proliferation, however after 24 h, the cells recovered and started to grow",caused a p53 increase,decreased ERK phosphorylation,100,
CN(C)c1ccc2[nH]c(Cl)c(/C=C3/C(=O)Nc4ccc(Cl)cc43)c2c1 [Compound 18],17.78,10.00,7.24,5.50,11.22,11.75,8.13,13.49,9.12,38.9,9.77,,,,,,
CN(C)c1ccc2[nH]c(Cl)c(/C=C3/C(=O)Nc4ccc(O)cc43)c2c1 [Compound 19],13.49,31.62,20.42,36.31,25.70,52.48,33.88,53.70,33.88,,29.51,4.37,,,,,
COc1ccc2c(c1)/C(=C\c1c(Cl)[nH]c3ccc(N(C)C)cc13)C(=O)N2 [Compound 20],10.23,15.49,9.55,7.94,15.49,15.14,13.80,19.05,8.51,49,12.02,2.29,,,,,
"CC[C@]1(O)C[C@H]2CN(CCc3c([nH]c4ccccc34)[C@@](C(=O)OC)(c3cc4c(cc3OC)N(C=O)[C@H]3[C@@](O)(C(=O)OC)[C@H](OC(C)=O)[C@]5(CC)C=CCN6CC[C@]43[C@@H]65)C2)C1 [Vincristine sulfate, reference compound]",15.85,15.85,3.98,6.31,7.94,19.95,19.95,6.31,7.94,,10.00,,,,,,0.2
